Measured values published in ChEMBL document CHEMBL1811830, “Synthesis, structure and cytotoxicity of 3-C, N, S, Se substituted benzo[b]selenophene derivatives” (Eur J Med Chem, 2011).
≈ marks a conversion by molar mass, not a printed value. Calls of active or inactive are those of the source. No cut-off for these calls is given here.

Assays:
[1] = test system: HT-1080; experiment: Cytotoxicity against human HT1080 cells assessed as nitric oxide concentration at 100 ug/ml after 72 hrs by crystal violet coloration assay (reference value: 100%); assay type: functional
[2] = test system: HT-1080; experiment: Cytotoxicity against human HT1080 cells after 72 hrs by MTT assay; assay type: functional; settings: for CC50: HT-1080, 72 h, read-out: TD50 (the source's name)
In short: (§1)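 Cells from passages 1–4 after thawing, seeded at about 2–5·10⁴ cells/mL with compounds added immediately. Incubation 72 h, 37 °C, 5% CO₂. MTT read-out: medium replaced with fresh medium containing 10 mM HEPES, MTT (2 mg/mL in HBSS) added for 3 h. Dissolved in DMSO plus glycine buffer pH 10.5, absorbance 540 nm. TD50 = concentration giving 50% cell kill, averaged from CV and MTT.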

[3] = test system: MG-22A; experiment: Cytotoxicity against mouse MG-22A cells after 72 hrs by MTT assay; assay type: functional; settings: for CC50: read-out: TD50 (the source's name); in short: as §1
[4] = test system: MG-22A; experiment: Cytotoxicity against mouse MG-22A cells assessed as nitric oxide concentration at 100 ug/ml after 72 hrs by crystal violet coloration assay (reference value: 100%); assay type: functional
[5] = (§2) Cytotoxicity against mouse NIH/3T3 cells after 72 hrs by MTT assay; assay type: cell-based, NIH3T3; settings: NIH/3T3 cells, read-out: TD50; in short: as §1
[6] = test system: HT-1080; experiment: Induction of mitochondria mediated apoptosis in human HT1080 cells assessed as change in cell phenotype after 72 hrs by acridine orange staining based fluorescence microscopic analysis; assay type: functional
In short: (§3)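 Adherent cells treated 72 h, 37 °C, 5% CO₂, in 96-well plates. Stained 2 min with acridine orange 10 μg/mL in PBS pH 7.4, washed once with PBS, then viewed in PBS by inverted fluorescence microscopy. Chromatin condensation shown by DNA staining: living cells green, apoptotic cells orange/yellow, necrotic cells red.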

[7] = test system: HT-1080; experiment: Induction of apoptosis in human HT1080 cells assessed as change in cell morphology after 72 hrs by acridine orange staining based fluorescence microscopic analysis; assay type: functional; in short: as §3
[8] = test system: HT-1080; experiment: Induction of apoptosis in human HT1080 cells assessed as nucleus fragmentation after 72 hrs by acridine orange staining based fluorescence microscopic analysis; assay type: functional, cell-based; in short: as §3
[9] = test system: NIH3T3; experiment: Induction of apoptosis in mouse NIH/3T3 cells after 72 hrs by acridine orange staining based fluorescence microscopic analysis; assay type: cell-based; settings: nih3t3, 72 h; in short: as §3
[10] = test system: NIH3T3; experiment: as §2; assay type: cell-based; settings: nih3t3, 72 h; in short: as §1
[11] = test system: HT-1080; experiment: Induction of apoptosis in human HT1080 cells assessed as change in cell phenotype after 72 hrs by acridine orange staining based fluorescence microscopic analysis; assay type: functional; in short: as §3

Structure (SMILES) | Activity [1] [%] | Activity [2] | Activity [3] | Activity [4] [%] | CC50 at 72 h [5] [µg/mL] | CC50 [2] [µg/mL] | CC50 [3] [µg/mL] | Activity [6] | Activity [7] | Activity [8] | Activity [9] | Activity [10] | Activity [11]
Cc1csc2nc3c([se]c4ccccc43)c(=O)n12 | 2 | inactive | inactive | 4 | 21 (≈ 65.8 µM) | – | – | – | – | – | – | – | –
O=c1c2[se]c3ccccc3c2nc2c3ncccc3ccn12 | 20 | inactive | inactive | 3 | 56 (≈ 160 µM) | – | – | – | – | – | – | – | –
CCOC(=O)c1[se]c2ccccc2c1Nc1cccnc1 | 12 | inactive | inactive | 9 | 1000 (≈ 2900 µM) | – | – | – | – | – | – | – | –
O=c1c2[se]c3ccccc3c2nc2c(Cl)cc(C(F)(F)F)cn12 | 2 | – | – | 8 | 31 (≈ 77.2 µM) | 3.5 (≈ 8.71 µM) | 2.75 (≈ 6.85 µM) | Active | – | – | – | – | –
CCOC(=O)c1[se]c2ccccc2c1Sc1ncccn1 | 8 | inactive | inactive | 7 | 840 (≈ 2310 µM) | – | – | – | – | – | – | – | –
CCOC(=O)c1[se]c2ccccc2c1-c1ccccc1 | 25 | – | inactive | 23 | 16 (≈ 48.6 µM) | 65 (≈ 197 µM) | – | – | – | – | – | – | –
O=c1c2[se]c3ccccc3c2nc2cnccn12 | 2 | inactive | inactive | 7 | 27 (≈ 89.9 µM) | – | – | – | – | – | – | – | –
O=c1c2[se]c3ccccc3c2nc2sc3ccccc3n12 | 2 | – | – | 3 | 27 (≈ 76 µM) | 8.5 (≈ 23.9 µM) | 9.5 (≈ 26.7 µM) | – | Active | – | – | – | –
O=c1c2[se]c3ccccc3c2nc2ccc(Cl)cn12 | 3 | – | – | 40 | 32 (≈ 95.9 µM) | 3 (≈ 8.99 µM) | 3 (≈ 8.99 µM) | – | – | Active | Toxic | – | –
CCOC(=O)c1[se]c2ccccc2c1-c1ccc(OC(C)C)cc1 | 9 | inactive | inactive | 15 | – | – | – | – | – | – | – | Non-toxic | –
CCOC(=O)c1[se]c2ccccc2c1-c1ccc(C#N)cc1 | 8 | inactive | inactive | 7 | 684 (≈ 1930 µM) | – | – | – | – | – | – | – | –
CCOC(=O)c1[se]c2ccccc2c1-c1ccc(C)s1 | 350 | – | – | 350 | 15 (≈ 42.9 µM) | 16 (≈ 45.8 µM) | 19.5 (≈ 55.8 µM) | – | – | – | – | – | –
CCOC(=O)c1[se]c2ccccc2c1C#CC1=CCCCC1 | 200 | – | – | 200 | 120 (≈ 336 µM) | 32.5 (≈ 91 µM) | 32 (≈ 89.6 µM) | – | – | – | – | – | –
CCOC(=O)c1[se]c2ccccc2c1C#Cc1ccccc1 | 15 | – | – | 10 | 614 (≈ 1740 µM) | 76 (≈ 215 µM) | 87 (≈ 246 µM) | – | – | – | – | – | –
O=c1c2[se]c3ccccc3c2nc2ccccn12 | 5 | – | – | 7 | 31 (≈ 104 µM) | 3 (≈ 10 µM) | 3 (≈ 10 µM) | – | – | – | Toxic | – | Active
CCOC(=O)c1[se]c2ccccc2c1-c1cc(F)c(F)c(F)c1 | 6 | inactive | – | 12 | 100 (≈ 261 µM) | – | 81.5 (≈ 213 µM) | – | – | – | – | – | –
CCOC(=O)c1[se]c2ccccc2c1Br | 14 | inactive | – | 40 | 896 (≈ 2700 µM) | – | 40.5 (≈ 122 µM) | – | – | – | – | – | –
CCOC(=O)c1[se]c2ccccc2c1-c1ccsc1 | 13 | inactive | inactive | 14 | 31 (≈ 92.5 µM) | – | – | – | – | – | – | – | –
